Assay results from different studies.
Protocols differ between the studies behind these lines. ≈ marks a conversion by molar mass, not a printed value.
Organism: Klebsiella pneumoniae

With `C[C@@H](O)[C@H]1C(=O)N2C(C(=O)O)=C(SCCNC=N)C[C@H]12` the MIC was 0.5 µg/mL (microbial growth, broth dilution).
`C[C@H]1COc2c(N3CCN(C)CC3)c(F)cc3c(=O)c(C(=O)O)cn1c23` gave an MBC of 0.06 µg/mL (≈ 0.166 µM) (microbial killing; ATCC27736).
`COc1cc(C=Nc2ccc(C)cc2Cl)ccc1O` gave an inhibition zone of 15 mm (microbial growth, disc diffusion; 2000 µg/mL, 24 h).
The MIC of `Cc1[nH]c(C(=O)Nc2ccc(C(=O)NCC(=O)O)cc2N2CC[C@@H](N)C2)c(Cl)c1Cl.Cl` is reported as over 32 µg/mL (microbial growth, broth dilution; ATCC700603).
`C[C@@H](O)[C@H]1C(=O)N2C(C(=O)O)=C(S[C@@H]3CN[C@H](C(=O)N(C)C)C3)[C@H](C)[C@H]12` gave an MIC90 of 1020 µg/mL (≈ 2670 µM) (microbial growth, broth dilution; clinical isolate).
`C[C@H]1COc2c(N3CCN(C)CC3)c(F)cc3c(=O)c(C(=O)O)cn1c23` gave an MIC of over 16 µg/mL (microbial growth, broth dilution).
`Cl.N[C@H]1CCN(c2cc(C(=O)NCC(=O)O)ccc2NC(=O)c2cc(Br)c(Br)[nH]2)C1` has an MIC of over 32 µg/mL (microbial growth, broth dilution; ATCC700603).
For `CC(C)(O/N=C(\C(=O)N[C@@H]1C(=O)N2C(C(=O)[O-])=C(C[n+]3ccccc3)CS[C@H]12)c1csc(N)n1)C(=O)O`, the inhibition zone was 12 mm (microbial growth, disc diffusion; 2000 µg/mL, 24 h).
With `O=C(O)c1cn(C2CC2)c2cc(N3CCNCC3)c(F)cc2c1=O` the MIC was 32 µM (microbial growth; ATCC700603).
`COc1cc(C=Nc2ccc(Cl)cc2Cl)ccc1O` gave an inhibition zone of 15 mm (microbial growth, disc diffusion; 2000 µg/mL, 24 h).
The MIC of `CC(C)(O/N=C(\C(=O)N[C@@H]1C(=O)N2C(C(=O)[O-])=C(C[n+]3ccccc3)CS[C@H]12)c1csc(N)n1)C(=O)O` is reported as under 0.5 µg/mL (microbial growth, broth dilution; ATCC13883; 20 h).
With `Cc1[nH]c(C(=O)Nc2ccc(C(=O)NCC(=O)O)cc2N2CCNCC2)c(Cl)c1Cl.Cl` the MIC was over 32 µg/mL (microbial growth, broth dilution; ATCC700603).
`COc1cc(C=Nc2ccccc2Br)ccc1O` has an inhibition zone of 14.7 mm (microbial growth, disc diffusion; 2000 µg/mL, 24 h).
